Rows were chosen to be rich in hits. Some 2.8% of all compounds tested hit in one or more screens of this group.
NPY1 pot ag = potentiates or activates human NPY-Y1 receptor. P25929. NPY-Y1 expressing cells, potentiator/agonist activation. activation, % at 3.6 µM. 220,000 tested, 0.37% active; in the data active means activation above about 33%, passing the limit was not always enough;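 further: cells stimulated with NPY at EC10 then isoproterenol at EC100; 0% = low agonist plus stimulus and 100% = saturating agonist plus stimulus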
NPY-Y2 PAM-ag = potentiates or activates human NPY-Y2 receptor; cells expressing NPY-Y2, potentiator/agonist read-out; 220,000 tested, 0.45% active; activation, % at 3.6 µM; in the data active means activation above about 27%;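 further: cells stimulated with NPY near EC25 plus isoproterenol at EC100; 0% = vehicle plus submaximal agonist and 100% = vehicle plus saturating agonist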
Target sequence (P49146 whole entry, looked up): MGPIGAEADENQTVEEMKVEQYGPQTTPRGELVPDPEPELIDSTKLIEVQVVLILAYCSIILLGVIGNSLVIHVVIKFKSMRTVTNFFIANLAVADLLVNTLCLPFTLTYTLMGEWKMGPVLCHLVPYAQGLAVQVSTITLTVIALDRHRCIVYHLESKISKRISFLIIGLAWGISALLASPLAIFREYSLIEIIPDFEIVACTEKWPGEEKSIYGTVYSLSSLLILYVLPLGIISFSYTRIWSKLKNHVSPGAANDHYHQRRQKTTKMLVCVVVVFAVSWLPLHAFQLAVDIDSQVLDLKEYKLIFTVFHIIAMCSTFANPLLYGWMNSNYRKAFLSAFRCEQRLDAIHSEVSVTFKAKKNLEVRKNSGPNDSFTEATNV
NPY Y2 blocker = NPY-Y2 (human) receptor antagonism; 140,000 tested, 0.99% active; inhibition, % at 2.7 µM; P49146; NPY-Y2 expressing cells, antagonist mode; in the data active means inhibition above about 17%;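 further: 0% = vehicle with agonist challenge and 100% = reference antagonist with challenge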
NPY-Y1 antag = NPY-Y1 (human) receptor antagonism; P25929; HEK293-CNG Y1 cells, membrane potential fluorescence; NPY at EC95, then isoproterenol; inhibition, % at 3.6 µM; 200,000 tested, 1% active; AID 1040;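 active means inhibition above the campaign mean inhibition of all tested compounds plus 3 SD, cut at about 20% in these data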;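 further: 0% = DMSO wells given NPY plus isoproterenol and 100% = isoproterenol alone without NPY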
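Benchmarks – high control isoproterenol alone, low control NPY with isoproterenol · Material – HEK293 Y1/CNG channel cell line · Times – dye 3 h, compound 60 min room temperature, stimulation 45 min · Probe or stimulus – NPY (25 nM), isoproterenol (1 µM), Ro 20-1724 (25 µM) · Evaluation – % inhibition of NPY effect · Signal – fluorescence, membrane potential probe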
MDM2 E3 inh = Mdm2 E3 ligase (human) inhibition. Q00987. cell-based MDM2 ubiquitination luciferase reporter, 2 h; 0 = plate control, 100 = twice control, blank-subtracted. signal enhancement, % at 5 µM. 210,000 tested, 0.11% active;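 active means signal enhancement of 30% or more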;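 further: luminescence tracks abundance of the self-degrading MDM2-luciferase fusion protein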
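test system = mammalian cells stably expressing self-ubiquitinating, self-degrading MDM2 E3–luciferase fusion | quantity = 2000 cells/well | incubation = cell settling 4 h, compound treatment 2 h, both 37 °C | signal = luminescence with SteadyLite reagent, 15 min at room temperature | evaluation = % enhancement relative to plate controls after blank subtraction | benchmarks = plate controls and plate blanks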
Measles CPE = protection of cells from measles virus; Measles virus-infected cells, CPE protection, absorbance; protection (pct of control), % at 4 µM; 140,000 tested, 1.5% active; AID 841; in the data active means protection mostly above about 24%, no sharp cut-off; inactive means mostly below about 26%
The depositor's hits bear a star; . = no result shown.

SMILES	NPY1 pot ag	NPY-Y2 PAM-ag	NPY Y2 blocker	NPY-Y1 antag	MDM2 E3 inh	Measles CPE
CCNc1cc(N2CCNCC2)ccc1[N+](=O)[O-]	-5	-12	.	13	-19	.
Fc1ccc(C(OCCN2CCCC2)c2ccc(Br)cc2)cc1 (centres undefined)	-33	-2	10	13	-6	54*
Cc1cc(C)n2nc(SC(C)C(=O)N3CCC4(CC3)OCCO4)nc2n1 (centres undefined)	73*	99*	1	-2	-5	7
O=C(c1ccc(Cl)cc1)C1CCCN(Cc2ccc3ncccc3c2)C1 (centres undefined)	4	4	.	-1	-15	.
Fc1c(F)c(F)c(N2CCNCC2)c(F)c1F	-9	-13	.	8	-7	.
CN1C2CCC1CC(=NO)C2	5	1	.	1	-3	.
CC(C)N1CC=C(c2c[nH]c3ccccc23)CC1	7	10	1	0	-4	36*
CCOc1cccc(=NC2CCCCC2)c2c(C)n(C)c(C)c12	30	12	.	.	-14	.
CCOC(=O)c1cncn1[C@H](C)c1ccccc1	14	-1	.	-3	.	.
CC(Oc1ccc(-c2ccccc2)cc1)C(=O)O (centres undefined)	2	-28	5	25*	-7	1
COc1ccc(C)cc1NC(=O)c1c(C)nn(Cc2ccccc2)c1Cl	-24	-19	21*	20*	-9	8
Cc1cccc(OCC(=O)N2CCN(Cc3ccncc3)CC2)c1	13	4	0	3	-9	43*
Cc1nc2ccccc2c(=O)n1-c1ccncc1	0	-6	.	.	-3	.
CC(C)(C)NCC(O)c1cc(Cl)c(N)c(Cl)c1 (centres undefined)	97*	88*	1	-11	.	5
CCNC(=O)C1OC(n2cnc3c(N)ncnc32)C(O)C1O (centres undefined)	-98	-25	138*	127*	.	.
CCN1CCN(Cc2cc(C(C)(C)C)c(O)c(C(C)(C)C)c2)CC1	68*	62*	3	-6	-16	60*
Cn1cc(C(=O)c2ccccc2)c2ccccc21	8	-14	1	0	-37	12
CCCN(CC#CCOc1ccc(OC)cc1)CCC	-15	5	5	11	2	37*
O=[N+]([O-])c1cc(-c2ccc([As](=O)(O)O)cc2)ccc1[As](=O)(O)O	6	-12	.	.	-7	.
Cc1cc(OCc2ccc([N+](=O)[O-])cc2)c2c3c(c(=O)oc2c1)CCCC3	-1	16	3	5	-4	46*
CCOC(=O)c1c(C)n(Cc2ccco2)c2ccc(O)cc12	-4	-4	3	2	-13	29
CC(C)[N+]12CCC(CC1)C(C(O)(c1ccccc1)c1ccccc1)C2 (centres undefined)	6	-2	.	.	-13	.
CC12CC[C@H]3[C@@H](CCC4(O)C[C@H](O)CCC34/C=N/NC(=O)c3ccccc3Cl)C1(O)CCC2C1=CC(=O)OC1 (some centres undefined)	-13	-38	.	.	4	.
COC(=O)[C@H]1C[C@@H]1[C@H](NP(=O)(c1ccccc1)c1ccccc1)c1ccccc1	-36	-13	19*	40*	.	4
CN1CCN(c2nc3ccccn3c(=O)c2C=C2C(=O)N(C)C(=O)N(C)C2=O)CC1	-5	13	-1	-2	0	7
SMILES	NPY1 pot ag	NPY-Y2 PAM-ag	NPY Y2 blocker	NPY-Y1 antag	MDM2 E3 inh	Measles CPE
CCCCn1c(C)c(C(=O)OCC)c2c(CN3CCOCC3)c(O)ccc21	-59	-32	34*	33*	-16	12
CN(C(=O)CNC(=O)OCc1ccccc1)c1ccc(Br)cc1C(=O)c1ccccc1Cl	-41	-19	18*	23*	0	12
OC(c1ccc(F)cc1)C(c1ccccc1)N1CCOCC1 (centres undefined)	24	-2	2	0	-7	39*
COc1cccc(CN2CCCCC2c2cccnc2)c1 (centres undefined)	15	13	-1	0	-2	12
CN1C(=O)C(=Cc2ccc(-c3cccc(Cl)c3)o2)C(=O)N(C)C1=O	-23	4	6	3	-1	20*
CC(NCc1ccc(Cl)cc1)C(O)c1ccccc1 (centres undefined)	-10	-15	7	9	2	24

Screening results (PubChem BioAssay)
